Bioassay records as filed in PubChem.
CHRM5 PAM: human M5 muscarinic receptor positive allosteric modulators, primary screen, CHO-K1 cells, Fluo-8 calcium fluorescence; CHO-K1 hM5, ACh EC20 PAM; 0% = ACh EC20, 100% = ACh EC100; activation, % at 3 µM; 360,000 tested, 0.3% active; AID 624038, 2012;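 active = activation above the run cutoff, the mean activation of all test compounds plus 3 SD, cut at about 18% in these data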
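system = human M5 receptor in CHO-K1 cells | reagent = EC20 acetylcholine as agonist stimulus | compound dosing = single-point, 3 µM nominal | incubation = Fluo-8 loading 80 min at 37 °C plus 30 min room temperature | detection = Fluo-8 calcium dye fluorescence, kinetic read | benchmarks = low control EC20 acetylcholine (0%), high control EC100 acetylcholine (100%)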
CHRM5 antagonist: human M5 muscarinic receptor antagonists, primary screen, CHO cells, Fluo-8 calcium fluorescence; Muscarinic acetylcholine receptor M5 (Homo sapiens), P08912; CHO-hM5 cells, ACh EC80; inhibition, % at 3 µM; 360,000 tested, 0.59% active; AID 624040, 2012;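 active = inhibition above a per-plate cutoff, the mean of that plate's test compounds plus 3 SD, cut at about 27% in these data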
CHRM5 agonist: human M5 muscarinic receptor agonists, primary screen, CHO-K1 cells, Fluo-8 calcium fluorescence. Muscarinic acetylcholine receptor M5 (Homo sapiens), P08912. CHO-K1 hM5 cells; 0% DMSO wells, 100% maximal acetylcholine response. activation, % at 3 µM. 360,000 tested, 0.19% active;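 active = activation above the run's mean over test compounds plus 3 SD, cut at about 23% in these data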;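 also: signal is peak over basal fluorescence ratio across the kinetic read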
M1 ag: human M1 muscarinic receptor agonists, primary screen, Fluo-8 calcium fluorescence, CHO-K1 cells, HTS | Muscarinic acetylcholine receptor M1 (Homo sapiens), P11229 | activation, % at 3 µM | AID 588814, 2011 | 360,000 tested, 0.33% active | CHO-K1 hM1, agonist mode; 0% DMSO, 100% acetylcholine EC100;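 active = activation above the run's mean compound activation plus 3 SD, cut at about 16% in these data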;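 also: peak over basal fluorescence ratio within a 140 s kinetic read after compound addition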
Target sequence (P11229 whole entry, looked up): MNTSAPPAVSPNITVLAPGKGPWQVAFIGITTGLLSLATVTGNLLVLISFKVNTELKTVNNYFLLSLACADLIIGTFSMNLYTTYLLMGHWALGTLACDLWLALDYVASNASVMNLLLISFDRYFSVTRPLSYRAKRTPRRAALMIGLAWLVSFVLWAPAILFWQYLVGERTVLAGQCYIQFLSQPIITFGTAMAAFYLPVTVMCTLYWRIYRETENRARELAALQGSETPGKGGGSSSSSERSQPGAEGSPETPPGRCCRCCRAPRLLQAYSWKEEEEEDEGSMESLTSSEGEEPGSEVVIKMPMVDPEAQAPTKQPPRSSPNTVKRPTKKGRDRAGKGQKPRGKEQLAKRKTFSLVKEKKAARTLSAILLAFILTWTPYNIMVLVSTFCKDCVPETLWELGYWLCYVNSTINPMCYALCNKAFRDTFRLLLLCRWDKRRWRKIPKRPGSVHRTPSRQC
CHRM1 PAM: human M1 muscarinic receptor positive allosteric modulators, primary screen, CHO-K1 cells, Fluo-8 calcium fluorescence, 1536-well; Muscarinic acetylcholine receptor M1 (Homo sapiens), P11229; CHO-K1 hM1, ACh EC20; 0% = ACh EC20, 100% = maximal ACh; activation, % at 3 µM; 360,000 tested, 0.088% active; AID 588819, 2011; in the data active = activation above about 19%, passing the limit was not always enough
CHRM1 antagonist: human M1 muscarinic receptor antagonists, primary screen, CHO-K1 cells, Fluo-8 calcium fluorescence, 1536-well; Muscarinic acetylcholine receptor M1 (Homo sapiens), P11229; CHO-K1 hM1, ACh EC80 antagonist; inhibition, % at 3 µM; 360,000 tested, 1.3% active; AID 588852, 2011;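 active = percent inhibition above its own plate's cutoff, namely the mean of that plate's compound wells plus 3 SD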;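 also: peak over basal fluorescence ratio during 140 s after agonist addition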
A number is an active result; – = inactive; · = no result given. Most compounds without a hit are left out; they make up all but 2% or so of the library.

SMILES | CHRM5 PAM | CHRM5 antagonist | CHRM5 agonist | M1 ag | CHRM1 PAM | CHRM1 antagonist
Cc1ccc([C@H]2N[C@]3(CCCN(Cc4ccc(C(F)(F)F)cc4)C3=O)[C@H]3C(=O)N(Cc4ccccc4)C(=O)[C@@H]23)cc1 | – | – | – | – | – | –
CC1(C(=O)NS(=O)(=O)c2cccc(F)c2)CCN1C(=O)CCC1CCCC1 (stereo not given) | – | – | – | – | – | –
O=C(Nc1ccccc1N1CCOCC1)c1ccccc1NS(=O)(=O)c1ccc(F)cc1 | – | – | – | – | – | –
Cc1ccc[n+](CC(=O)c2ccc(Br)cc2)c1 | – | – | – | – | – | –
Cc1cc(C)c(C)c(OCCCCN(C)Cc2ccccc2)c1 | – | – | – | – | – | 65
CS(=O)(=O)N1CCC(Oc2ccccc2C(=O)NC2CCCCCC2)CC1 | – | – | – | – | – | –
CSc1ccc(NC(=O)C2(C)CCN2C(=O)c2cc(C)n(C)n2)cc1 (stereo not given) | – | – | – | – | – | –
Cc1nn(CC(=O)NCc2cccc(F)c2)c(=O)c2cccn12 | – | 29 | – | – | – | –
Fc1ccccc1Cn1c2[n+](c3ccc(C(F)(F)F)cc31)CCCCC2 | – | – | – | – | – | 34
Cc1cc(NC(=O)CS(=O)(=O)c2cn(Cc3cccc(Cl)c3)c3ccccc23)no1 | – | – | – | 26 | – | –
COc1ccc(NC(=S)NC(NC(=O)c2ccc(Cl)cc2Cl)C(Cl)(Cl)Cl)c([N+](=O)[O-])c1 (stereo not given) | – | 28 | – | – | – | –
CCCN1CCc2c(sc(NC(=S)NC(=O)c3ccccc3)c2C#N)C1 | – | – | – | 36.9 | – | –
CC1CN(C(=O)CSc2nnc(-c3ccccc3)o2)CC(C)O1 (stereo not given) | 21.7 | – | – | – | – | –
CCOC(=O)C1CCCN(C2CC(=O)N(c3ccc(C(C)C)cc3)C2=O)C1 (stereo not given) | – | – | – | 18 | – | –
CC(C)NC(=O)OC1CC2CC1[C@H]1CCCCN1C2=O (stereo not given in full) | – | – | – | · | · | ·
O=C(NCC1CCN(Cc2cccc(Cl)c2)CC1)C1CCCN(c2ncnc3c2nc2n3CCCCC2)C1 (stereo not given) | – | – | – | – | – | 75
O=C(CCN1C(=O)c2ccccc2C1=O)N(CCO)Cc1ccccc1 | – | – | – | – | – | 101
Cc1ccc(-n2ccnc2SCC(=O)c2c(N)n(C3CC3)c(=O)[nH]c2=O)cc1C | – | – | – | – | – | –
CCOc1ccc(N2CC(O)(c3cccs3)[N+]3=C2CCCC3)cc1 (stereo not given) | – | 36 | – | – | – | 41
CC1CCCN(CC(=O)Nc2cc(S(=O)(=O)N3CCOCC3)ccc2N2CCCC2)C1 (stereo not given) | – | – | – | – | – | 38
CC(C)CCNC(=O)Cn1c(=O)oc2cc(S(=O)(=O)N3CCc4ccccc43)ccc21 | – | – | – | – | – | 31
CC(C)=CCCC(C)CN(C)CCc1ccccn1 (stereo not given) | – | – | – | – | – | 42
Cn1cc(S(=O)(=O)N2CCc3ccccc32)cc1C(=O)NC(C)(C)C | – | 41.4 | – | – | – | 31.6
Cc1ccc(S(=O)(=O)/N=C2\C(=O)c3ccccc3C([O-])=C2n2cc[n+](CCC(C)C)c2)cc1 | – | – | – | – | – | –
COc1ccccc1OCCNC(=O)c1ccc(C(C)(C)C)cc1 | 20 | – | – | – | – | –
SMILES | CHRM5 PAM | CHRM5 antagonist | CHRM5 agonist | M1 ag | CHRM1 PAM | CHRM1 antagonist
CCOC(=O)C1CCCN(C(=S)NC2CCCCC2)C1 (stereo not given) | – | – | – | 39 | – | –
Cc1ccc(C(=O)N2CCc3cc4c(cc3C2C)OCCCO4)cc1 (stereo not given) | – | – | – | – | – | –
COc1cc(C(C)=O)ccc1OCC(=O)N1CCC(Cc2ccccc2)CC1 | – | – | – | – | – | –
CC#CC[N+](C)(C)CCCCCCCCCCCC | – | – | – | – | – | 41
CC(C)C(=O)N1CCC1(C)C(=O)Nc1cccc(Oc2ccccc2)c1 (stereo not given) | – | – | – | – | – | –
CC(CCC(C)C(C)(C)C)[C@@H]1CC[C@H]2C3C[C@H](OS(O)(=S)=S)[C@H]4C[C@H](OS(O)(=S)=S)[C@@H](OS(O)(=S)=S)C[C@]4(C)[C@H]3CC[C@]12C (stereo not given in full) (tested in a mixture with another compound) | – | – | – | 37 | – | –
COc1ccccc1C(CNC(=O)c1ccc(NS(=O)(=O)c2ccc3c(c2)OCCO3)cc1)N(C)C (stereo not given) | – | – | – | – | – | 40
CCc1ccc(OCC(=O)Nc2ccc(-c3cc4ccccc4oc3=O)c(OC)c2)cc1 | – | 31 | – | – | – | –
COc1ccc(-c2csc(NC(=O)c3ccccc3F)n2)cc1 | – | – | – | – | – | –
CCOC(=O)Nc1ccc2c(c1)N(C(=O)CN1CCN(C)CC1)c1ccccc1S2 | – | – | – | – | – | 75
CCCc1ccc(C(O)c2ncc(-c3cccc(C)c3)[nH]2)cc1 (stereo not given) | – | – | – | – | – | –
CCOC(=O)N1CCN(Cc2nc3cc(NC(=O)c4cccs4)ccc3n2C)CC1 | – | – | – | – | – | 25.8
COc1ccc(N2CC(O)(c3ccc(C)cc3)[N+]3=C2CCCC3)cc1 (stereo not given) | – | – | – | – | – | –
CCOc1ccc2c(c1)sc(N)[n+]2Cc1cc(C)cc2cccnc12 | – | – | – | – | – | 70
CCC(C)(C)NC(=O)C1CCN(S(=O)(=O)c2cccs2)CC1 | – | 33 | – | – | – | –
COc1cc(NC(=O)c2cc(Cl)ccc2Cl)ccc1-c1cc2ccccc2oc1=O | – | – | – | – | – | –
CCCCOc1ccc(C(=O)OC2CC(C)N(C)CC2C)cc1 (stereo not given) | – | – | – | – | – | 44
CC1=C(C(=O)N(C)C)CC(CC(=O)NCCCCc2ccccc2)C(=O)N1CCCN1CCCC1=O (stereo not given) | – | – | – | – | 27 | –
COc1ccc(/C=N/Nc2nc(-c3cccnc3)nc3ccccc23)cc1OC | – | – | – | – | – | –
